Measured values reported in ChEMBL document CHEMBL1155708, “Isoaurostatin, a novel topoisomerase inhibitor produced by Thermomonospora alba” (J Nat Prod, 2001).

Legend:
DNA topoisomerase 1 = molecular target: T1, DNA topoisomerase 1 (Chlorocebus aethiops, UniProt Q7YR26); assay: Inhibition topoisomerase 1 in african green monkey Vero cells assessed as conversion of supercoiled pBR322 DNA to relaxed form; assay type: cell-based, Chlorocebus sabaeus
T1 sequence (Q7YR26 whole entry): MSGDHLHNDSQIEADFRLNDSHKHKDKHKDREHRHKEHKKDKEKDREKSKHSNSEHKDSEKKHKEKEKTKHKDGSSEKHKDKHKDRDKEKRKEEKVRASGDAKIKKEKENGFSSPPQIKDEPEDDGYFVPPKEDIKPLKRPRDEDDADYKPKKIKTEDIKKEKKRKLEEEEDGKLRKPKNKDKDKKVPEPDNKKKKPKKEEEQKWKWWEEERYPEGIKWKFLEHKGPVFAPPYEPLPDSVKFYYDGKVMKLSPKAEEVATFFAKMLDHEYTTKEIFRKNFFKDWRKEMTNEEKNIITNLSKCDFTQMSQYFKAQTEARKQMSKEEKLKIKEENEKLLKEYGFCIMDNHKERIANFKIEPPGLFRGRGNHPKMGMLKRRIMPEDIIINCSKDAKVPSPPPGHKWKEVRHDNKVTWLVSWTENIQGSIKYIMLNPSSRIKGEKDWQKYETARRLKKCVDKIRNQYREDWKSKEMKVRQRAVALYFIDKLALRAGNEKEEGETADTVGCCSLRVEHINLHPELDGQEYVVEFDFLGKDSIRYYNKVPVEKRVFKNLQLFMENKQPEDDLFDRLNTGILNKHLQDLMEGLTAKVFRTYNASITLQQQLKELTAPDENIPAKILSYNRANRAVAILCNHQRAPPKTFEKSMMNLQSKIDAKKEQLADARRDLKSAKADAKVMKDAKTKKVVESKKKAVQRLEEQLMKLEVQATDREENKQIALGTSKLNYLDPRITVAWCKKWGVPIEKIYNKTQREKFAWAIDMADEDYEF
In short: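 Enzyme source: Vero or NIH3T3 cells cultured 5 days, washed in PBS and pelleted (1 × 10^6 cells). Lysed 30 min on ice in 200 µL buffer (10 mM Tris-HCl pH 7.5, MgCl2, EGTA, AEBSF, β-mercaptoethanol, 0.5% CHAPS, 10% glycerin); the cleared supernatant relaxed supercoiled pBR322. Gel densitometry; IC50 is the amount halving activity.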

[1] = Inhibition of wheat germ topoisomerase 1 assessed as conversion of supercoiled pBR322 DNA to relaxed form; parameters: species or system Triticum aestivum
[2] = molecular target: T2, Type II restriction enzyme HindIII (Haemophilus influenzae (strain ATCC 51907 / DSM 11121 / KW20 / Rd), UniProt P43870); assay: Inhibition of Haemophilus influenzae Hind 3 assessed as undigested supercoiled pBR322 DNA concentration
T2 sequence (P43870 whole entry): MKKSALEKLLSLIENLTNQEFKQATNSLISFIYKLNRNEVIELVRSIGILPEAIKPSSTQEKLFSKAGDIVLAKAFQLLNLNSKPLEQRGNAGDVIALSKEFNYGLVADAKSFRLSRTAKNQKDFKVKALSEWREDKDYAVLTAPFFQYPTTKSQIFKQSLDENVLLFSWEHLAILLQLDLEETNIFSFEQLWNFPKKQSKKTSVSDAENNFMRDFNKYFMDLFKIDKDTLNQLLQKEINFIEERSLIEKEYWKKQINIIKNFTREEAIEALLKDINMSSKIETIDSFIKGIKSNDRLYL
In short: (§1)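 Restriction enzyme or nuclease activity followed as the remaining undigested supercoiled pBR322 DNA (or RNA) after reaction.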

[3] = molecular target: T3, Deoxyribonuclease-2-alpha (Sus scrofa, UniProt O62855); assay: Inhibition of porcine spleen DNase 2 assessed as undigested supercoiled pBR322 DNA concentration; in short: as §1
T3 sequence (O62855 whole entry): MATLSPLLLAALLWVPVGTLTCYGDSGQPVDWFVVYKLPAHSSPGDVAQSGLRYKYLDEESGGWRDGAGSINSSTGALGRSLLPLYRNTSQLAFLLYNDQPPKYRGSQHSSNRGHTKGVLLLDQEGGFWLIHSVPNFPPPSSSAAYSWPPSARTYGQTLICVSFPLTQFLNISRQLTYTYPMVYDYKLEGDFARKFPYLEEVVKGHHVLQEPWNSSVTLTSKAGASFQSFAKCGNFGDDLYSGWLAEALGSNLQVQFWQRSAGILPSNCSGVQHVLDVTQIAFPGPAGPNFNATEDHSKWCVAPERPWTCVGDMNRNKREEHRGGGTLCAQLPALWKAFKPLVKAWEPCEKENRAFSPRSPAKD

[4] = molecular target: Type II restriction enzyme EcoRI (Escherichia coli, UniProt P00642); assay: Inhibition of Escherichia coli Eco R1 assessed as undigested supercoiled pBR322 DNA concentration; in short: as §1
Chain of Type II restriction enzyme EcoRI (P00642 whole entry): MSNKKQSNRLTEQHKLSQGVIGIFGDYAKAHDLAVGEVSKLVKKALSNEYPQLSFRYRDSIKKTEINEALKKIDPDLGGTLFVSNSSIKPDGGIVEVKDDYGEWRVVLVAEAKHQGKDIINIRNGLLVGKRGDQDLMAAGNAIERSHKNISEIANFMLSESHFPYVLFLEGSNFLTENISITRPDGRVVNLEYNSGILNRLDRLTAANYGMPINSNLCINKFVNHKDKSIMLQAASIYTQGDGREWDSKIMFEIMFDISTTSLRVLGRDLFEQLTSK

Deoxyribonuclease-1 = Deoxyribonuclease-1 (Bos taurus, UniProt P00639); assay: Inhibition of bovine pancreas DNase 1 assessed as undigested supercoiled pBR322 DNA concentration; in short: as §1
Chain of Deoxyribonuclease-1 (P00639 whole entry): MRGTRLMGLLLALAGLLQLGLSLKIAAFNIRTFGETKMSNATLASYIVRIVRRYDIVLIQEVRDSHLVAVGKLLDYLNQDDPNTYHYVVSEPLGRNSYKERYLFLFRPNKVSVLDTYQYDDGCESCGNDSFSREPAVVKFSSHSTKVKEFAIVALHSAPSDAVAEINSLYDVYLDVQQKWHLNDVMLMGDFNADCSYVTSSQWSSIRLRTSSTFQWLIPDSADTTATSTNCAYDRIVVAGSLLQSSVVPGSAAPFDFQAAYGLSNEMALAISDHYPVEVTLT

Ribonuclease pancreatic = molecular target: T4, Ribonuclease pancreatic (Bos taurus, UniProt P61823); assay: Inhibition of bovine pancreas RNase A assessed as undigested supercoiled pBR322 DNA concentration; in short: as §1
T4 sequence (P61823 whole entry): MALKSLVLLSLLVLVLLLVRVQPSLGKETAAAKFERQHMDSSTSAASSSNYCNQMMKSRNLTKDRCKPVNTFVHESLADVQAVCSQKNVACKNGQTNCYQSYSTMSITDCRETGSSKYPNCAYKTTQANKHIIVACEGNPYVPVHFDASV

[5] = molecular target: T5, Type II restriction enzyme BamHI (Bacillus amyloliquefaciens, UniProt P23940); assay: Inhibition of Bacillus amyloliquifaction Bam H1 assessed as undigested supercoiled pBR322 DNA concentration; in short: as §1
T5 sequence (P23940 whole entry): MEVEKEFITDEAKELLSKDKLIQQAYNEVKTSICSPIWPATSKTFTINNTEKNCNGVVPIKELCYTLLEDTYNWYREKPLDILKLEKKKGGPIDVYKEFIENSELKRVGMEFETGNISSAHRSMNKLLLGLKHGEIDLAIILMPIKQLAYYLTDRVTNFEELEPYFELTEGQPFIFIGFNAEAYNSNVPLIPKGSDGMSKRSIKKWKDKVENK

[6] = molecular target: DNA topoisomerase 2-alpha (Homo sapiens, UniProt P11388); assay: Inhibition human placenta topoisomerase 2 assessed as conversion of catenated kinetoplast DNA to minicircle monomer
Chain of DNA topoisomerase 2-alpha (P11388 whole entry): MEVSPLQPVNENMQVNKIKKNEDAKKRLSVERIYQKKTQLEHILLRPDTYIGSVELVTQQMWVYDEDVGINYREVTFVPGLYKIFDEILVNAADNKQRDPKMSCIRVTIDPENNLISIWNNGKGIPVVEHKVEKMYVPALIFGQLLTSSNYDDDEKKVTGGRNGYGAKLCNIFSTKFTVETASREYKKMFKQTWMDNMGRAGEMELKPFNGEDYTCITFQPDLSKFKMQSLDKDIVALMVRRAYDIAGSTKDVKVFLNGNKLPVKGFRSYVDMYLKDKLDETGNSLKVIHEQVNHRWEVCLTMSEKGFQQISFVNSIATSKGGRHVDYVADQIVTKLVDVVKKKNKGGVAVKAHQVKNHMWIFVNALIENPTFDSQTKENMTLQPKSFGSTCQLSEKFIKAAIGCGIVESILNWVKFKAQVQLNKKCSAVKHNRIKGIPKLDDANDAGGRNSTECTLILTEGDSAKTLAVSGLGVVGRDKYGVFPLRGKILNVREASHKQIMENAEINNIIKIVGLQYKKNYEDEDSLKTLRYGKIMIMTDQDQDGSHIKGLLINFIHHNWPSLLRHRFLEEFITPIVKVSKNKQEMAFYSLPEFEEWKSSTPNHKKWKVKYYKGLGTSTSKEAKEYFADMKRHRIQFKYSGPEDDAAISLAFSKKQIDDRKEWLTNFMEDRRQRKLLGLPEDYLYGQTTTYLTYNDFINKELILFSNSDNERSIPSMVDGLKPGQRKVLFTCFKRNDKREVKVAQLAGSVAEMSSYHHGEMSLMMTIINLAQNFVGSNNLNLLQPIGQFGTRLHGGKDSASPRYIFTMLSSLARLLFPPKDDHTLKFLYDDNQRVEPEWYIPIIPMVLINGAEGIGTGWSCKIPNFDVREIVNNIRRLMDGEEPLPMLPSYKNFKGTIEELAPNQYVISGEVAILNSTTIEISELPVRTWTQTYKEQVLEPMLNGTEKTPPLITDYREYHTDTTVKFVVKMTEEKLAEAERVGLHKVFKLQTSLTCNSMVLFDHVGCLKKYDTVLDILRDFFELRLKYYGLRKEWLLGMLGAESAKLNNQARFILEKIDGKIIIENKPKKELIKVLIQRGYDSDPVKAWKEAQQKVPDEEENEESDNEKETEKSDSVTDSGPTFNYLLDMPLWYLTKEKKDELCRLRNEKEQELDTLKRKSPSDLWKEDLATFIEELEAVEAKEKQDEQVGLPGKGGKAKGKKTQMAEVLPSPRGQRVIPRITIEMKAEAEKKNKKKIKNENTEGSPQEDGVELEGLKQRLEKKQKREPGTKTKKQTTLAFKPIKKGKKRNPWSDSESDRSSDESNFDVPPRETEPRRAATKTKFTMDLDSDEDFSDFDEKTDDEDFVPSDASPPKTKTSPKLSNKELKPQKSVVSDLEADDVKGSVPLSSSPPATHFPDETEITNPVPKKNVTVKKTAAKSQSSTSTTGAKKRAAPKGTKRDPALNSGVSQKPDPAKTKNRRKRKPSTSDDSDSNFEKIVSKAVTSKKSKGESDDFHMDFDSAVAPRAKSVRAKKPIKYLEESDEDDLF
In short: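 Human placenta topoisomerase II decatenation followed as conversion of catenated kinetoplast DNA to minicircle monomers.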

Compound | IC50 (DNA topoisomerase 1) | IC50 [1] | IC50 [2] | IC50 [3] | IC50 [4] | IC50 (Deoxyribonuclease-1) | IC50 (Ribonuclease pancreatic) | IC50 [5] | IC50 [6]
CC[C@@]1(O)C(=O)OCc2c1cc1n(c2=O)Cc2cc3ccccc3nc2-1 [CAMPTOTHECIN] | 27 µM | 3 µM | > 300 µM | > 300 µM | > 300 µM | > 300 µM | > 300 µM | > 300 µM | 
COc1cccc2c1C(=O)c1c(O)c3c(c(O)c1C2=O)C[C@@](O)(C(=O)CO)C[C@@H]3O[C@H]1C[C@H](N)[C@H](O)[C@H](C)O1 [DOXORUBICIN] | > 200 µM | > 200 µM | 96 µM | > 200 µM | > 200 µM | > 200 µM | 25 µM | > 200 µM | 1 µM
O=C1Oc2cc(O)ccc2/C1=C\c1ccc(O)cc1 [ISOAUROSTATIN] | > 400 µM | 67 µM | > 400 µM | > 400 µM | > 400 µM | > 400 µM | > 400 µM | > 400 µM | > 400 µM
C=C1NC(=O)C(C)C(CCC(C)C(=O)/C=C/C(C)=C/CC(C)CCCCCCC)OC(=O)[C@H](CC(OS(=O)(=O)O)C(N)=O)NC(=O)[C@@H](C)CNC1=O (stereo not given in full) [TOPOSTATIN] | 17 µM | 1 µM | 17 µM | > 250 µM | > 250 µM | > 250 µM | > 250 µM | 185 µM | 4 µM
